According to ChEMBL document CHEMBL2146421, “Synthesis and anticonvulsant activity of some new thiazolo[3,2-a][1,3]diazepine, benzo[d]thiazolo[5,2-a][12,6]diazepine and benzo[d]oxazolo[5,2-a][12,6]diazepine analogues” (Eur J Med Chem, 2011):

What was measured:
Mus musculus [1] = test: Anticonvulsant activity in Swiss albino mouse assessed as protection against maximal electroshock-induced convulsion at 0.37 mmol/kg, ip […]; format: functional
In short: (§1)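 Test compound given i.p. to mice; 30 min later, electric shock was applied through the ears while the mice were hand-restrained. The mice were then released to observe the maximal seizure. Each dose was tested in 10 animals and the percentage protected was recorded.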

Mus musculus [2] = test: Neurotoxicity in Swiss albino mouse assessed as inability to climb up backwards in a glass tube within 30 seconds at 1.5 mmol/kg, ip measured after 15 and 25 mins by Chimney test; format: toxicity, organism-based; settings: in vivo
In short: (§2)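 Chimney test: 15 and 25 min after i.p. dosing (3.0, 1.5, 0.75, 0.375 mmol/kg), inability of mice to climb backwards up a glass tube 25 cm long, 3 cm inner diameter, within 30 s recorded as neurological deficit.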

Mus musculus [3] = test: Anticonvulsant activity in ip dosed Swiss albino mouse assessed as protection against maximal electroshock-induced convulsion; format: functional
In short: (§3)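 Test agent given i.p. to mice; 30 min later electric shock applied through the ears, animals released immediately to observe maximal seizure; percentage protected recorded (10 animals per dose in dose-response runs).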

Mus musculus [4] = test: Anticonvulsant activity in Swiss albino mouse assessed as protection against bicuculline-induced convulsion at 1.5 mmol/kg, ip […] measured for 30 mins; format: functional
In short: (§4)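 Mice (6 per compound) dosed i.p.; 30 min later given bicuculline 1 mg/kg s.c. (freshly dissolved in 1 ml warmed 0.1 N HCl, made up with 0.9% NaCl), then observed 30 min; percentage anticonvulsion (animals protected) calculated. Dose-response runs used 10 animals per dose.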

Mus musculus [5] = test: Anticonvulsant activity in Swiss albino mouse assessed as protection against maximal electroshock-induced convulsion at 1.5 mmol/kg, ip […]; format: functional; in short: as §1
Mus musculus [6] = test: Neurotoxicity in Swiss albino mouse assessed as inability to climb up backwards in a glass tube within 30 seconds at 0.75 mmol/kg, ip measured after 15 and 25 mins by Chimney test; format: toxicity, organism-based; settings: in vivo; in short: as §2
[7] = Toxicity in Swiss albino mouse assessed as mortality at 0.75 mmol/kg, ip measured 7 to 11 mins before pentylenetetrazole challenge; format: organism-based; settings: in vivo, read-out: Activity
In short: (§5)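 Compounds given i.p. at 3.0, 1.5, 0.75 and 0.375 mmol/kg to 6 mice per compound. Deaths occurring before the PTZ injection were recorded. PTZ (83 mg/kg s.c.) followed 30 min after compound dosing.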

Mus musculus [8] = test: Neurotoxicity in Swiss albino mouse assessed as effect on motor activity at 3 mmol/kg, ip after 30 mins; format: toxicity, organism-based; settings: in vivo, 0.5 h
In short: (§6)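 Motor activity measured with an activity meter at 0 and 30 min after i.p. dosing, zero time taken as 100%.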

Mus musculus [9] = test: Anticonvulsant activity in Swiss albino mouse assessed as protection against maximal electroshock-induced convulsion at 3.0 mmol/kg, ip […]; format: functional; in short: as §3
Mus musculus [10] = test: Anticonvulsant activity in Swiss albino mouse assessed as protection against pentylenetetrazole-induced convulsion at 1.5 mmol/kg, ip treated after 30 mins of pentylenetetrazole measured for 30 mins; format: functional
Mus musculus [11] = test: Anticonvulsant activity in Swiss albino mouse assessed as protection against picrotoxin-induced convulsion at 1.5 mmol/kg, ip […] measured for 30 mins; format: functional
In short: (§7)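 Test compound given i.p.; 30 min later, picrotoxin 3.15 mg/kg s.c. was injected. Picrotoxin was freshly dissolved in 1 ml warmed 0.1 N HCl and made up with 0.9% NaCl. Each dose was tested in 10 animals and the percentage of mice protected from clonic convulsions was recorded.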

Mus musculus [12] = test: Anticonvulsant activity in Swiss albino mouse assessed as protection against bicuculline-induced convulsion at 3.0 mmol/kg, ip […] measured for 30 mins; format: functional; in short: as §4
Mus musculus [13] = test: Neurotoxicity in Swiss albino mouse assessed as inability to climb up backwards in a glass tube within 30 seconds at 0.37 mmol/kg, ip measured after 15 and 25 mins by Chimney test; format: toxicity, organism-based; settings: in vivo; in short: as §2
Mus musculus [14] = test: Hypnotic activity in Swiss albino mouse assessed as righting reflex at 1.5 mmol/kg, ip; format: ADME, organism-based; settings: in vivo
Mus musculus [15] = test: Anticonvulsant activity in Swiss albino mouse assessed as protection against maximal electroshock-induced convulsion at 0.75 mmol/kg, ip […]; format: functional; in short: as §3
Mus musculus [16] = test: Neurotoxicity in Swiss albino mouse assessed as effect on motor activity at 1.5 mmol/kg, ip after 30 mins; format: toxicity, organism-based; settings: in vivo, 0.5 h; in short: as §6
Mus musculus [17] = test: Anticonvulsant activity in Swiss albino mouse assessed as protection against bicuculline-induced convulsion at 0.37 mmol/kg, ip […] measured for 30 mins; format: functional; in short: as §4
Mus musculus [18] = test: Anticonvulsant activity in Swiss albino mouse assessed as protection against pentylenetetrazole-induced convulsion at 0.37 mmol/kg, ip treated 30 mins before pentylenetetrazole measured for 30 mins
Mus musculus [19] = test: Anticonvulsant activity in Swiss albino mouse assessed as protection against pentylenetetrazole-induced convulsion at 0.75 mmol/kg, ip treated after 30 mins of pentylenetetrazole measured for 30 mins; format: functional
Mus musculus [20] = test: Neurotoxicity in Swiss albino mouse assessed as effect on motor activity at 0.75 mmol/kg, ip after 30 mins; format: toxicity, organism-based; settings: in vivo, 0.5 h; in short: as §6
Mus musculus [21] = organism: Mus musculus; test: Protective index, ratio of TD50 for Swiss albino mouse to ED50 for anticonvulsant activity in Swiss albino mouse; format: functional
In short: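 TD50 (median sedative dose) divided by ED50 (median effective dose), from dose-response curves at 10 mice per dose; 95% confidence limits given.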

[22] = Toxicity in Swiss albino mouse assessed as mortality at 3 mmol/kg, ip measured 7 to 11 mins before pentylenetetrazole challenge; format: organism-based; settings: in vivo, read-out: Activity; in short: as §5
Mus musculus [23] = test: Neurotoxicity in Swiss albino mouse assessed as inability to climb up backwards in a glass tube within 30 seconds at 3 mmol/kg, ip measured after 15 and 25 mins by Chimney test; format: toxicity, organism-based; settings: in vivo; in short: as §2
Mus musculus [24] = test: Anticonvulsant activity in Swiss albino mouse assessed as protection against pentylenetetrazole-induced convulsion at 3 mmol/kg, ip treated after 30 mins of pentylenetetrazole measured for 30 mins; format: functional
[25] = Toxicity in ip dosed Swiss albino mouse assessed as sedative effect; format: organism-based; settings: in vivo
[26] = Toxicity in Swiss albino mouse by Spearman-Karber method; format: organism-based; settings: in vivo
In short: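 LD50 in mice was determined by the Spearman–Karber method, with doses chosen at equal logarithmic intervals. 95% confidence limits were reported.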

Mus musculus [27] = test: Hypnotic activity in Swiss albino mouse assessed as righting reflex at 3 mmol/kg, ip; format: ADME, organism-based; settings: in vivo
[28] = Toxicity in Swiss albino mouse assessed as mortality at 1.5 mmol/kg, ip measured 7 to 11 mins before pentylenetetrazole challenge; format: organism-based; settings: in vivo, read-out: Activity; in short: as §5
Mus musculus [29] = test: Hypnotic activity in Swiss albino mouse assessed as righting reflex at 0.75 mmol/kg, ip; format: ADME, organism-based; settings: in vivo
Mus musculus [30] = test: Anticonvulsant activity in Swiss albino mouse assessed as protection against bicuculline-induced convulsion at 0.75 mmol/kg, ip […] measured for 30 mins; format: functional; in short: as §4
[31] = Therapeutic index, ratio of LD50 for Swiss albino mouse to ED50 for anticonvulsant activity in Swiss albino mouse; format: organism-based; settings: in vivo, read-out: Ratio LD50/ED50
In short: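 TI was calculated as LD50/ED50. ED50 came from dose-response curves in 10 mice per dose. LD50 was determined by the Spearman–Karber method, with doses at equal logarithmic intervals.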

Mus musculus [32] = test: Anticonvulsant activity in Swiss albino mouse assessed as protection against picrotoxin-induced convulsion at 0.75 mmol/kg, ip […] measured for 30 mins; format: functional; in short: as §7

SMILES	Activity (Mus musculus [1])	Activity (Mus musculus [2])	ED50 (Mus musculus [3])	Activity (Mus musculus [4])	Activity (Mus musculus [5])	Activity (Mus musculus [6])	Activity (Mus musculus [8])	Activity (Mus musculus [9])	Activity (Mus musculus [10])	Activity (Mus musculus [11])	Activity (Mus musculus [12])	Activity (Mus musculus [13])	Activity (Mus musculus [14])	Activity (Mus musculus [15])	Activity (Mus musculus [16])	Activity (Mus musculus [17])	Activity (Mus musculus [18])	Activity (Mus musculus [19])	Activity (Mus musculus [20])	Ratio TD50/ED50 (Mus musculus [21])	also measured
O=C1CCCN2C(=N1)Sc1cc(Cl)ccc12	0%	25%	380 mg/kg	66%	0%	0%	67%	33%	50%	20%	100%	0%	0%	0%	33%	10%	0%	25%	20%	1.09	mortality [7]: 0%; mortality [22]: 0%; Activity (Mus musculus [23]): 100%; Activity (Mus musculus [24]): 100%; TD50 [25]: 417 mg/kg; LD50 [26]: 617 mg/kg; Activity (Mus musculus [27]): 20%; mortality [28]: 0%; Activity (Mus musculus [29]): 0%; Activity (Mus musculus [30]): 10%; selectivity ratio [31]: 1.62
O=C1CCCN2C(=N1)Oc1ccc(Cl)cc12	0%	50%	251 mg/kg	50%	10%	17%	80%	70%	67%	40%	100%	0%	0%	0%	50%	0%	0%	33%	33%	1.41	mortality [7]: 0%; mortality [22]: 0%; Activity (Mus musculus [23]): 100%; Activity (Mus musculus [24]): 100%; TD50 [25]: 355 mg/kg; LD50 [26]: 537 mg/kg; Activity (Mus musculus [27]): 17%; mortality [28]: 0%; Activity (Mus musculus [29]): 0%; Activity (Mus musculus [30]): 20%; selectivity ratio [31]: 2.14
O=C1CCCN2C=CSC2=N1		0%							0%				0%		0%						mortality [28]: 33%
S=C1CCCN2C=C(Br)SC2=N1	0%	25%	252 mg/kg	50%	40%	0%	92%	70%	100%	66%	100%	0%	14%	10%	84%	0%	25%	50%	52%	1.58	mortality [22]: 0%; Activity (Mus musculus [23]): 100%; Activity (Mus musculus [24]): 100%; TD50 [25]: 398 mg/kg; LD50 [26]: 380 mg/kg; Activity (Mus musculus [27]): 40%; Activity (Mus musculus [29]): 0%; Activity (Mus musculus [30]): 10%; Activity (Mus musculus [32]): 20%; selectivity ratio [31]: 1.51
